# Source: PubChem
# IDH1 R132H inh: inhibitors of IDH1 R132H reductase, primary screen, biochemical, plate reader, single point; Isocitrate dehydrogenase [NADP] cytoplasmic (Homo sapiens), O75874; diaphorase/resazurin fluorescence, 60 min; inhibition, % at 10 µM; hit rate 0.18% among 70,000; AID 624101, 2012; in the data active means inhibition above about 34%; inconclusive means no clear call, values can overlap the other calls; inactive means below about 11%;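 further: 0% = DMSO and 100% = no enzyme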
# Pf Dd2 growth: P. falciparum Dd2 growth inhibitors, primary screen, SYBR Green fluorescence, single dose replicates | AID 1159554, 2015 | activity change, % at 10 µM | 72 h; hits give low values | hit rate 2.3% among 94,000; in the data active means activity change below about -80%; inconclusive means no clear call, values can overlap the other calls
# GASC1 inh: inhibitors of GASC-1 (KDM4C) histone demethylase, primary screen, biochemical, single concentration HTS; Lysine-specific demethylase 4C (Homo sapiens), Q9H3R0; GST-KDM4C 2-372, H3K9me3 peptide, LANCE TR-FRET; inhibition, % at 12.5 µM; hit rate 0.15% among 96,000; AID 720574, 2013;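 active means mean replicate inhibition above about 25%, with at least 55% of replicates also reaching it, limit read from the data, passing the limit was not always enough; inconclusive means only one of those two conditions met; inactive means neither condition met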
# Target sequence (Q9H3R0 2-372 limits assumed): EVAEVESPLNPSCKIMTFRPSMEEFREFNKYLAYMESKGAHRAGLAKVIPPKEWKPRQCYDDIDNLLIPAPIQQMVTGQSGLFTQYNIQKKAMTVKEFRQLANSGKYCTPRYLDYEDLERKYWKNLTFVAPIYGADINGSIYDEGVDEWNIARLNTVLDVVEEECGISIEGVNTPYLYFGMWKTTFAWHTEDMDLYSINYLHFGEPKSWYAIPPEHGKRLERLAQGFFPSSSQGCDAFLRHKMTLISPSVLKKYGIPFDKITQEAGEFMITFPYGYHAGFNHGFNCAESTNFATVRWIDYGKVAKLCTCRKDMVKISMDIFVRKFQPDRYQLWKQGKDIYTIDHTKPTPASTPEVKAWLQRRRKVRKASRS
#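 Material: GST-tagged GASC-1 (JMJD2C) catalytic fragment, aa 2-372. Input: enzyme final amount 10 nM. Medium: HEPES buffer, pH 7.5, plus ascorbate. Reagent: H3K9me3 peptide substrate, Fe(II), 2-oxoglutarate. Doses: single dose. Times: reaction 30 min RT, detection step 1 h RT. Measured by: LANCE TR-FRET. Evaluation: Fall in 671/618 emission ratio as inhibition.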
# T cruzi growth-1: T. cruzi intracellular proliferation inhibitors, primary screen, cell-based, beta-gal Tulahuen parasites, NIH3T3 host, luminescence. T. cruzi beta-gal in NIH3T3, GalScreen luminescence, 90 h. hit rate 5.9% among 77,000. inhibition, % at 8.34 µM;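 active means mean inhibition above about 93%, with at least 55% of replicates each passing it, limit read from the data, passing the limit was not always enough; inconclusive means only one of those two conditions holds; inactive means neither condition holds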
# T cruzi growth-2: T. cruzi intracellular proliferation inhibitors, confirmation, cell-based, NIH3T3 host, beta-gal parasite, luminescence, cherry-pick; T. cruzi beta-gal in NIH3T3, GalScreen luminescence, 90 h; inhibition, % at 8.35 µM; shares compounds with T cruzi growth-1; hit rate 72% among 5,600;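 active means mean replicate inhibition above about 95% and at least 55% of replicates individually reaching it, limit read from the data; inconclusive means only one of the two criteria is met; inactive means neither criterion is met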
# T cruzi growth-3: inhibitors of intracellular T. cruzi replication, confirmation, NIH3T3 host cells, beta-gal parasites, cherry-pick, set 2; inhibition, % at 2.09 µM; T. cruzi beta-gal in NIH3T3, GalScreen luminescence, 90 h; shares compounds with T cruzi growth-1; hit rate 21% among 5,600;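 active means mean inhibition above about 95%, with at least 55% of replicates also reaching it, limit read from the data; inconclusive means meets just one of the two conditions; inactive means meets neither condition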;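 further: plate controls were neutral control median for no effect and positive control median for full effect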
# 3T3 cytotox: cytotoxicity in mouse NIH/3T3 fibroblasts, confirmation, cytotoxicity control for T. cruzi proliferation inhibitor project, cell-based, cherry-pick, single point; hit rate 14% among 5,600; NIH/3T3 viability, CellTiter-Glo ATP luminescence, 90 h; shares compounds with T cruzi growth-1; cytotoxicity (signal decrease), % at 8.35 µM; AID 651742, 2012;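 active means mean signal decrease across replicates above about 35% based on untreated-well scatter, with enough replicates individually passing, limit read from the data; inconclusive means no rule stated though some were filed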;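 further: 0% = median of neutral control wells and 100% = median of positive control wells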
# 3T3 cytotox 2: NIH/3T3 fibroblast cytotoxicity, confirmation, cytotoxicity control, cell-based, cherry-pick, single point, set 2; shares compounds with T cruzi growth-1; NIH/3T3 viability, CellTiter-Glo ATP luminescence, 90 h; inhibition, % at 24.9 µM; hit rate 56% among 5,600; AID 651744, 2012;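 active means mean loss of cell viability signal at or above a set limit, and enough replicates individually reaching it; inconclusive means meets only the mean limit or only the replicate share; inactive means meets neither condition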;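 further: 0% = median of neutral control wells and 100% = median of positive control wells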
# * = called active by the depositor; ? = inconclusive; / = not tested or not shown. An excerpt weighted towards active compounds, which were near 5.8% of everything screened.
SMILES,IDH1 R132H inh,Pf Dd2 growth,GASC1 inh,T cruzi growth-1,T cruzi growth-2,T cruzi growth-3,3T3 cytotox,3T3 cytotox 2
COc1ccccc1CN(C)C[C@@H]1OCc2ccccc2-c2c(n(C)c3ccccc23)C(=O)N([C@H](C)CO)C[C@@H]1C,/,-1.5,1.8,/,/,/,/,/
O=C(Nc1ccccc1)N1CCCCN2[C@H](CO)[C@@H](c3ccc(C#Cc4ccccc4)cc3)[C@@H]2C1,/,8.7,-0.5,109.5*,89.4,102.9*,?,104.2*
Cc1noc(C)c1S(=O)(=O)Nc1ccc2c(c1)C(=O)N([C@H](C)CO)C[C@H](C)[C@H](CN(C)Cc1ccc(C(=O)O)cc1)OCCCC[C@H](C)O2,/,1.0,1.0,31.6,/,/,/,/
C[C@@H]1CN([C@@H](C)CO)S(=O)(=O)c2ccc(-c3ccccc3F)cc2O[C@@H]1CN(C)Cc1cccnc1,0.6,-41.5,-0.8,100.6*,104.9*,82.1,68.9*,71.3*
COc1ccc(NC(=O)Nc2ccc3c(c2)C(=O)N([C@H](C)CO)C[C@H](C)[C@H](CN(C)C(=O)Nc2ccc(OC)cc2)OCCCC[C@H](C)O3)cc1,/,33.3,-0.4,?,103.5*,22.0,-3.9,5.3
O=C(CCCn1cc([N+](=O)[O-])cn1)Nc1cc(F)ccc1F,0.0,/,/,/,/,/,/,/
Cc1ccc2[nH]c(C)c(CCC(=O)O)c(=O)c2c1,-0.1,/,/,/,/,/,/,/
COC(=O)c1cc(NC(=O)CSc2nc(Nc3ccccc3)nc(N3CCOCC3)n2)ccc1Cl,0.5,/,/,/,/,/,/,/
CC(C)CC#Cc1ccc2c(c1)O[C@H](CN(C)C(=O)c1ccccc1F)[C@H](C)CN([C@@H](C)CO)S2(=O)=O,-0.6,-43.6,-1.4,?,/,/,/,/
Cc1ccc(S(=O)(=O)Nc2ccc3c(c2)C(=O)N([C@H](C)CO)C[C@@H](C)[C@H](CN(C)CC2CCCCC2)OCCCC[C@@H](C)O3)cc1,/,-63.4,-0.9,?,101.7*,84.5,27.2,103.7*
CC(C)C#Cc1ccc2c(c1)O[C@@H](CN(C)Cc1cccnc1)[C@H](C)CN([C@@H](C)CO)S2(=O)=O,/,-50.9,16.9,107.1*,99.2*,92.3,55.6*,67.3*
COc1ccc(NC(=O)Nc2ccc3c(c2)[C@@H]2C[C@@H](CC(=O)NCCc4ccccc4)O[C@H](CO)[C@@H]2O3)cc1,0.0,-11.3,-9.2,132.8*,104.6*,64.1,-16.6,-4.6
O=C(COc1cccc2ccccc12)Nc1cc([N+](=O)[O-])ccc1O,-1.2,/,/,/,/,/,/,/
COCCNC(=O)C[C@H]1CC[C@H]2[C@@H](COC[C@H](O)CN2Cc2cccc(-c3ccncc3)c2)O1,/,-6.6,-1.5,78.1,/,/,/,/
O=C(NCC(F)(F)F)[C@@H]1[C@@H](CO)[C@@H]2Cn3c(cccc3=O)[C@H]1N2C(=O)C1CC1,/,-13.3,0.1,?,0.7,38.7,-12.9,2.6
O=C(N/N=C/c1cn(S(=O)(=O)c2ccccc2)c2ccccc12)c1ccccn1,-0.2,/,/,/,/,/,/,/
COc1ccccc1CN1C[C@@H](C)[C@@H](OC)CN(C)C(=O)c2ccc(NC(C)=O)cc2OC[C@@H]1C,0.0,-24.2,3.0,21.6,/,/,/,/
C[C@H]1CN([C@@H](C)CO)S(=O)(=O)c2ccc(-c3ccccc3)cc2O[C@@H]1CN(C)S(=O)(=O)c1ccccc1F,0.4,-31.1,-3.6,91.4*,99.5*,75.2,36.5*,37.6*
COc1ccc(-c2ccc3c(c2)[C@@H]2[C@@H](CCN2C(=O)Cc2cccnc2)[C@@H](CO)N3C)cc1,/,-0.2,1.6,80.8,/,/,/,/
COCC#Cc1ccc2c(c1)O[C@@H](CN(C)Cc1ccncc1)[C@H](C)CN([C@@H](C)CO)S2(=O)=O,3.5,-7.8,2.4,?,93.6,96.8*,2.0,65.0*
O=C(C[C@H]1C[C@H]2c3cc(NS(=O)(=O)c4ccc(F)cc4)ccc3O[C@H]2[C@@H](CO)O1)NCc1ccc(Oc2ccccc2)cc1,1.3,-52.3,-2.6,119.5*,101.1*,77.3,19.7,20.5
Cc1ccccc1S(=O)(=O)N1CCCCN2[C@H](C1)[C@H](c1ccc(-c3cccc(F)c3)cc1)[C@@H]2CO,/,-33.1,-1.2,103.0*,102.7*,105.6*,-11.9,56.6*
C[C@H](CO)N1C[C@H](C)[C@H](CN(C)C(=O)Nc2ccc(C(F)(F)F)cc2)OCCCC[C@H](C)Oc2ccc(NC(=O)Nc3ccc(C(F)(F)F)cc3)cc2C1=O,/,23.9,-0.7,126.4*,102.1*,117.4*,6.6,12.6
CCC(=O)N1CC[C@@H]2[C@H]1c1cc(-c3ccccc3)ccc1N(C)[C@H]2CO,/,-5.1,2.4,35.6,/,/,/,/
C[C@H](CO)N1C[C@H](C)[C@@H](CN(C)Cc2ccc(Oc3ccccc3)cc2)Oc2ccc(NC(=O)c3ccncc3)cc2CC1=O,4.9,-20.7,-0.8,97.0*,111.3*,39.9,11.6,105.5*
SMILES,IDH1 R132H inh,Pf Dd2 growth,GASC1 inh,T cruzi growth-1,T cruzi growth-2,T cruzi growth-3,3T3 cytotox,3T3 cytotox 2
COc1ccc(NC(=O)N2CCCCN3[C@H](CO)[C@@H](c4ccc(C5=CCCCC5)cc4)[C@H]3C2)cc1,/,-34.7,2.9,117.1*,104.5*,90.1,28.8,104.7*
CCCNC(=O)N(C)C[C@@H]1Oc2cc(-c3ccncc3)ccc2S(=O)(=O)N([C@@H](C)CO)C[C@H]1C,0.9,37.8,1.1,110.8*,96.8*,85.1,2.2,9.8
CO[C@H](CN(C)C(=O)Nc1ccc(C(F)(F)F)cc1)[C@@H](C)CN(Cc1ccccc1Cl)[C@@H](C)CO,-0.3,-49.6,-2.2,100.6*,100.7*,77.4,46.8*,103.6*
COC(=O)c1ccc(CN2CC(=O)N3[C@H](C2)[C@@H](c2ccc(-c4ccccc4F)cc2)[C@@H]3CO)cc1,/,-3.1,0.7,/,/,/,/,/
CC(C)CC#Cc1ccc2c(c1)O[C@@H](CN(C)C(=O)Nc1ccccc1F)[C@H](C)CN([C@H](C)CO)S2(=O)=O,0.0,-65.6,-1.8,115.4*,109.4*,41.9,28.9,78.1*
O=C(C[C@H]1CC[C@H]2[C@@H](COC[C@@H](O)CN2Cc2ccc3c(c2)OCO3)O1)Nc1ccc(-c2ccccc2)cc1,/,-39.8,4.2,112.7*,99.0*,84.5,30.6,69.4*
